Apaf-1 act: activators of human Apaf-1 apoptosome; Apaf-1 apoptosome caspase-3 activation, DEVD-Rh110 fluorescence; stronger effect = lower value; activity change, negative = activation, % at 20 µM; hit rate 0.31% among 330,000; AID 489031;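 active = activity change at or below -40% at 20 µM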
Target sequence (O14727 whole entry, looked up): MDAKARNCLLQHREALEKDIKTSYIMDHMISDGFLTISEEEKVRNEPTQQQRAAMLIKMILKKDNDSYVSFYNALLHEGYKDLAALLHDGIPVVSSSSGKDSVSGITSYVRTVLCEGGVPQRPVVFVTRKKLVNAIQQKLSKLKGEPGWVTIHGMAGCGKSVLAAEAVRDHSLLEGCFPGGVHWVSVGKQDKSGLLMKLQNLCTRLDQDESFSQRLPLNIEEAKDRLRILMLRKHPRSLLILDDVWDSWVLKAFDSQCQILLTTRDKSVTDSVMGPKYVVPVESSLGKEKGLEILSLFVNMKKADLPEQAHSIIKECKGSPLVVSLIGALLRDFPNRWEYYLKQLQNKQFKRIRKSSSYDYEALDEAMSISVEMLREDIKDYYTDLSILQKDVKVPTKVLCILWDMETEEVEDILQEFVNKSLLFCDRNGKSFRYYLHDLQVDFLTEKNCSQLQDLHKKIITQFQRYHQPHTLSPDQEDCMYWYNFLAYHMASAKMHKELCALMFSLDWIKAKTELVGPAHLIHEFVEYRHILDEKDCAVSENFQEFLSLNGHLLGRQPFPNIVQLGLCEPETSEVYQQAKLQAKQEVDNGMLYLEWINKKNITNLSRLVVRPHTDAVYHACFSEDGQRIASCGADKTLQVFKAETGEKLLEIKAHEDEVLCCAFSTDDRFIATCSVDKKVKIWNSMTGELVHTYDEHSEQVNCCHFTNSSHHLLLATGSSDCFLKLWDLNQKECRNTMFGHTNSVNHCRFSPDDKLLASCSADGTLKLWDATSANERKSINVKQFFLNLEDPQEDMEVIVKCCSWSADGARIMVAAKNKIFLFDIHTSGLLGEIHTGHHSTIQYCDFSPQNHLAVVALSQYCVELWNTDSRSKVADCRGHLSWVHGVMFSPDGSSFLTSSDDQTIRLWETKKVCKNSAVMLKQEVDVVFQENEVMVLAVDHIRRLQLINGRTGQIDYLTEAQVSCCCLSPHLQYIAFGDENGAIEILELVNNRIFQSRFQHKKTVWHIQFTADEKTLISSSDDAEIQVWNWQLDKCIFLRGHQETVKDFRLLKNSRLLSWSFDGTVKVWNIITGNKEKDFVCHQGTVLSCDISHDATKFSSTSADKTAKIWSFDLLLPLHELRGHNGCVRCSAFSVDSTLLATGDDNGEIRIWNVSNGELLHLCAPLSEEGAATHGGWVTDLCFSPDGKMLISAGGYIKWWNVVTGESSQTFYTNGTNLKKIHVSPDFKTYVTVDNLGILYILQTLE
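Schedule: 30 min preincubation, 50 min reaction, room temperature / System: biochemical Apaf-1 apoptosome reconstitution / Medium: 20 mM HEPES pH 7.5 with CHAPS, BSA / Evaluation: Caspase-3 cleavage activity downstream of Apaf-1 activation / Detection: Caspase-3-released Rh110 fluorescence, 540 nm emission, 480 nm excitation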
Rh110 act interf: Rh110 signal interference in Apaf-1 activator counter-screen. shares compounds with Apaf-1 act. Rh110 fluorescence interference, quenched caspase reaction, Ex480/Em540. fluorescence interference (activity change), % at 20 µM, hits read low. 980 tested, under 10 active. AID 504616;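 active = mean activity change at or below -40% when tested at 20 µM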
Apaf-1 act conf: confirmation of human Apaf-1 activators; shares compounds with Apaf-1 act; reconstituted apoptosome caspase-3 activity, DEVD-Rh110 fluorescence; stronger effect = lower value; activity change, negative = activation, % at 20 µM; hit rate 5% among 980;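 active = mean activity change at or below -40%, meaning activation of 40% or more, at 20 µM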
Apaf1 act interf: Apaf-1 activator counter-screen fluorescence artifact | shares compounds with Apaf-1 act | EC50, µM | 55 tested, under 10 active | AID 588592 | fluorescence interference counterscreen, Apaf-1 activator assay; call rule not given here
A number is an active result; i = inactive; nt = no result shown. A selection follows.

SMILES	Apaf-1 act	Rh110 act interf	Apaf-1 act conf	others
O=C1C2C3C=CC(CC3)C2C(=O)N1c1cccc(C(F)(F)F)c1 (configuration not stated)	-120	i	i
CC/C(=N/Nc1cccc(C)c1)c1cnnc(SC)n1	i	nt	nt
CCOC(=O)c1c(C)c(C(=O)NCC2CCCO2)c(C)n1C (configuration not stated)	-59	i	i
Cc1ccc(C)c(N2CCN(S(=O)(=O)c3cn(C)cn3)CC2)c1	-78	i	i
CCSc1ncc(Cl)c(C(=O)Nc2ccc(S(=O)(=O)Nc3ncccn3)cc2)n1	-76	i	i
CCCCCc1cc(=O)oc2c(C(CCN3CCCC3)c3ccc(N(C)C)cc3)c(OC)cc(OC)c12 (configuration not stated)	i	nt	nt
CN1CCN(C2=C(NS(=O)(=O)c3ccccc3)C(=O)c3ccccc3C2=O)CC1	i	nt	nt
CCNC1=C(Cl)C(=O)c2ccccc2C1=O	i	nt	nt
COc1ccc(S(=O)(=O)N2CCN(c3ccc4nnc(-c5ccc(F)cc5)n4n3)CC2)cc1	i	nt	nt
COc1ccc(C(=O)NCC23C=CC(O2)C2C(=O)N(Cc4ccccc4)C(=O)C23)cc1 (configuration not stated)	-75	i	i
COc1cc2c(C#N)c(N3CCCCC3)nc(N)c2c(N)n1	i	nt	nt
O=[N+]([O-])c1ccc(-c2ccc(C=Nc3cccc4ccccc34)o2)cc1	i	nt	nt
c1ccc(C[C@H]2CNCCN2CCCCC2CCCCC2)cc1	i	nt	nt
O=C(N/N=C/c1ccc(OC(=O)c2ccccc2)cc1)c1ccc(CN2CCOCC2)cc1	-68	i	i
O=S(=O)(c1ccc2nc(-c3ccco3)c(-c3ccco3)nc2c1)N1CCOCC1	i	nt	nt
Cc1ccc(C)c(S(=O)(=O)c2c(C)cc(C)nc2Cl)c1	-303	i	i
COc1cc2c(cc1OC)C(c1ccc(-c3ccc(Cl)c(Cl)c3)o1)=NCC2	i	nt	nt
NCCCS(=O)(=O)O	i	nt	nt
O=C(N/N=C/c1cc(Cl)cc([N+](=O)[O-])c1O)NC12CC3CC(CC(C3)C1)C2	-56	i	-121	Apaf1 act interf=i
COc1ccc2c(c1)Cc1sc(NC(=O)c3cccs3)nc1-2	i	nt	nt
CN(CCCN1c2ccccc2CCc2ccccc21)CC(=O)c1ccc(Cl)cc1	i	nt	nt
COc1cc(NC(=O)CN2C(=O)NC3(CCOc4ccccc43)C2=O)cc(OC)c1 (configuration not stated)	i	nt	nt
CSCCC(NC(=O)c1ccco1)C(=O)N1CCCC(C(F)(F)F)C1 (configuration not stated)	-394.4	i	i
COc1cccc(C(c2c(C)[nH]n(-c3ccccc3)c2=O)c2c(C)[nH]n(-c3ccccc3)c2=O)c1O	i	nt	nt
CCCC(C(=O)NC(C)(C)C)N(Cc1ccc(F)cc1)C(=O)c1snc(C(N)=O)c1N (configuration not stated)	-108	i	i
SMILES	Apaf-1 act	Rh110 act interf	Apaf-1 act conf	others
Oc1c(Br)cc(Br)cc1C=Nc1cccnc1	i	nt	nt
O=C1C=C(c2ccc(OC(F)(F)F)cc2)C[C@@H](c2ccc(F)cc2)C1	i	nt	nt
COc1ccc(C(C)(C)C)cc1NC(=O)CNc1cccc2ccccc12	i	nt	nt
CC(C)CNC(=O)c1c(F)c(F)c(F)c(F)c1F	-54	i	i
CCOc1ccc(NS(=O)(=O)c2ccc(C(=O)N(CC)CC(=O)NCc3cccs3)cc2)cc1	i	nt	nt
CC(C)NS(=O)(=O)c1ccc(OCC(=O)N(C)Cc2ccccc2)cc1	-555	i	i
CCOC(=O)C1=C(c2ccccc2)NC(N)=NC1c1ccc(OCc2ccc(Cl)cc2)c(OC)c1 (configuration not stated)	i	nt	nt
CCN(CC)CCNC(=O)c1ccc2c(c1NCCO)C(=O)c1ccccc1C2=O	i	nt	nt
O=C1c2ccccc2C(=O)c2c1oc(C(F)(F)F)c2C(=O)c1ccccc1	i	nt	nt
COc1cc(-c2nc(C(=O)NC3CCN(Cc4ccccc4)CC3)cc3c2[nH]c2ccccc23)cc(OC)c1OC	i	nt	nt
CC/C(=C(\c1ccc(O)cc1)c1ccc(OCCN(C)C)cc1)c1ccccc1	i	nt	nt
COc1ccc(-c2nc(-c3ccc(Br)o3)no2)cc1OC	-45.3	i	i
CC1=NN(c2ccc(C(=O)O)c(N)c2)C(=O)C1	i	nt	nt
CC(=O)c1ccc2c(c1)c(C#N)c1ccccc1[n+]2[O-]	i	nt	nt
CCN(CC)c1ccc(N=Cc2ccccc2[N+](=O)[O-])cc1	i	nt	nt
COC(=O)c1cc(S(=O)(=O)NCc2cccc(Br)c2)c[nH]1	-53	i	i
O=C(NCCCN1CCCCCC1)c1cc2c(=O)oc3ccccc3c2s1	i	nt	nt
C/C(=N\NC(=O)CNc1cccc2ccccc12)c1ccccc1	i	nt	nt
O=C(Nc1ccc2nc(-c3ccco3)c(-c3ccco3)nc2c1)NC1CC1	i	nt	nt
O=C(NCCc1c[nH]c2ccccc12)OCCSS(=O)(=O)O	-93.5	nt	nt
CCN1C(=O)CC(c2ccccc2)N(C2CCCC2)c2nc(Nc3ccc(C(=O)NC4CCN(C)CC4)cc3OC)ncc21 (configuration not stated)	i	nt	nt
CC1=NN(c2ccc(Br)cc2)C(=O)/C1=C/c1ccc(-c2ccccc2C(=O)O)o1	i	nt	nt
C[C@@H](CN1C2=NC[C@H](Cc3ccccc3)N2C[C@H]1Cc1ccc(O)cc1)NC(=O)CCC1CCCCC1	i	nt	nt
CCN1CCN(c2ccc(NC(=O)c3cc4ccccc4cc3OC)cc2C)CC1	i	nt	nt
CCCCc1c(C)nn(-c2nnc3c4ccccc4n(CC)c3n2)c1C	i	nt	nt
SMILES	Apaf-1 act	Rh110 act interf	Apaf-1 act conf	others
O=C(NCCCO)C(=O)NCc1ccncc1	-63	-80	i
Cc1ccc(CNc2ccc(O)cc2)cc1	i	nt	nt
CCCCNc1c(-c2ccc(SC(C)CC)cc2)nc2cnccn12 (configuration not stated)	i	nt	nt
NNC(=O)c1ccc(Cn2cc(Br)c(N)n2)cc1	-40	i	i
O=C(N/N=C1\C/C(=N\NC(=O)c2ccncc2)c2ccccc21)c1ccncc1	i	nt	nt
CN(C)CCCNC(=S)NCC(c1ccc(Cl)cc1Cl)c1c[nH]c2ccccc12 (configuration not stated)	i	nt	nt
Cc1cc2nc(SCC(=O)Nc3nonc3C)c3c(c2cc1C)CCCC3	-48	i	i
Cn1c(=O)c2c(SCC(=O)NC3CCCC3)nc(CC(C)(C)C)nc2n(C)c1=O	-508	i	i
COC(=O)c1c(NC(=O)COc2ccc(Cl)cc2)sc2c1CC(C)(C)NC2(C)C	i	nt	nt
C=C[C@H]1CN2CC[C@H]1C[C@@H]2[C@@H](O)c1ccnc2ccc(OC)cc12	i	nt	nt
COc1cc(OC)c2c(-c3ccccc3)cc(=O)oc2c1C(CCN1CCCC1)c1ccc2c(c1)OCO2 (configuration not stated)	i	nt	nt
COc1ccc(OCc2cc(C(=O)N3CCSCC3)no2)c(Cl)c1	-153	i	i
Cc1cccc(NC(=O)CC2Nc3cccc4cccc(c34)NC2=O)c1 (configuration not stated)	i	nt	nt

Compound activity: PubChem, Sanford-Burnham Center for Chemical Genomics
